Measurements: ChEMBL document CHEMBL1212693, “Dorsomorphin inhibits BMP signals required for embryogenesis and iron metabolism” (Nat Chem Biol, 2008)
Active and inactive are the calls of the source. The rule behind the calls is not given here.

Tests used:
C2C12 [1] = experiment: Inhibition of BMPR1-mediated osteoblast differentiation in BMP6-stimulated mouse C2C12 cells assessed as decrease in alkaline phosphatase level at 4 uM by spectrophotometry; assay type: cell-based
In short: (§1)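 C2C12 cells were seeded at 2,000 per well in DMEM with 2% FBS and treated in quadruplicate with BMP4 or BMP6 plus compound or vehicle. After 5 d, cells were lysed in TBS with 1% Triton X-100. Lysates were incubated 1 h with p-nitrophenylphosphate and alkaline phosphatase was read as absorbance at 405 nm. Cell count was measured by CyQuant in parallel wells.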

Mus musculus [2] = species on record: Mus musculus; experiment: Inhibition of BMPR1-mediated Smad-1 phosphorylation in BMP7-stimulated mouse BMPR2 deficient PASMC at 4 uM treated 30 mins before BMP7 challenge measured after 30 mins by immunoblot analysis
In short: (§2)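 PASMCs (wild-type or BMPR-II–deficient) were kept 24 h in RPMI with 0.5% FCS, preincubated 30 min with compound or vehicle, then stimulated 30 min with recombinant BMP (10 ng ml−1). Extracts in SDS-lysis buffer were immunoblotted for phospho-SMAD1/5/8, with total SMAD1 and α-tubulin as loading controls. Bands were quantitated by phosphorimager.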

Mus musculus [3] = species on record: Mus musculus; experiment: Inhibition of BMPR1-mediated Smad-8 phosphorylation in BMP4-stimulated mouse PASMC at 100 to 200 ng/ml treated 30 mins before BMP4 challenge measured after 30 mins by immunoblot analysis
In short: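 Mouse PASMCs were held 24 h in RPMI with 0.5% FCS. They were preincubated 30 min with test agent, noggin or vehicle, then exposed to recombinant BMP4 for 30 min. SDS lysates were immunoblotted for phospho-SMAD1/5/8 and bands quantified by phosphorimager. Dose-dependence was fitted as a Hill plot.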

Mus musculus [4] = species on record: Mus musculus; experiment: Inhibition of BMPR1-mediated Smad-1 phosphorylation in BMP6-stimulated mouse PASMC at 4 uM treated 30 mins before BMP6 challenge measured after 30 mins by immunoblot analysis; in short: as §2
Danio rerio [5] = experiment: Inhibition of iron-dextran conjugate-induced Smad-8 phosphorylation in zebrafish at 23 ug/g, iv after 1 hr relative to control; assay type: functional
Mus musculus [6] = species on record: Mus musculus; experiment: Inhibition of BMPR1-mediated MAPK p38 phosphorylation in BMP4-stimulated mouse PASMC treated 30 mins before BMP4 challenge measured after 30 mins by immunoblot analysis
In short: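 Mouse PASMCs were held 24 h in 0.5% FCS RPMI, preincubated 30 min with a dose range of compound, then stimulated 30 min with BMP4. Phospho-SMAD1/5/8 and phospho-p38 were detected by immunoblot and quantitated by phosphorimager (RLU). IC50 was derived from a Hill plot of phospho-SMAD1/5/8 inhibition.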

Mus musculus [7] = species on record: Mus musculus; experiment: Inhibition of BMPR1-mediated Smad-1 phosphorylation in BMP6-stimulated mouse BMPR2 deficient PASMC at 4 uM treated 30 mins before BMP6 challenge measured after 30 mins by immunoblot analysis; in short: as §2
Danio rerio [8] = species on record: Danio rerio; experiment: Inhibition of BMPR1 in zebrafish assessed as penetrance of normal embryonic axis dorsalization at 1 uM treated at 3 hrs post-fertilization measured at 48 hrs; set-up: scale not given: the % may be the effect or the level left
Danio rerio [9] = species on record: Danio rerio; experiment: Inhibition of BMPR1 in zebrafish assessed as penetrance of normal embryonic axis dorsalization at 10 uM treated at 2 to 4 hrs post-fertilization measured at 48 hrs; set-up: scale not given: the % may be the effect or the level left
Danio rerio [10] = species on record: Danio rerio; experiment: Inhibition of BMPR1 in zebrafish assessed as penetrance of moderate embryonic axis dorsalization at 10 uM treated at 3 hrs post-fertilization measured at 48 hrs; set-up: scale not given: the % may be the effect or the level left
In short: (§3)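 Compound added at the stated times and concentrations. Gross morphology scored visually at up to 48 h.p.f. for dorsalization of the embryonic axis.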

Mus musculus [11] = species on record: Mus musculus; experiment: Inhibition of BMPR1-mediated Smad-8 phosphorylation in BMP6-stimulated mouse PASMC at 4 uM treated 30 mins before BMP6 challenge measured after 30 mins by immunoblot analysis
In short: (§4)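 Wild-type mouse PASMCs were kept in RPMI with 0.5% FCS for 24 h. They were preincubated with compound or vehicle for 30 min, then stimulated for 30 min with recombinant BMP2, BMP4, BMP6 or BMP7 at 10 ng ml−1. Lysates in SDS buffer were immunoblotted with anti-phospho-SMAD1/5/8. Total SMAD1 and α-tubulin served as loading controls, and bands were quantified by phosphorimager.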

Danio rerio [12] = experiment: Inhibition of iron-dextran conjugate-induced Smad-1 phosphorylation in zebrafish at 23 ug/g, iv after 1 hr relative to control; assay type: functional
C2C12 [13] = experiment: Inhibition of BMPR1-mediated osteoblast differentiation in BMP4-stimulated mouse C2C12 cells assessed as decrease in alkaline phosphatase level at 4 uM by spectrophotometry; assay type: cell-based; in short: as §1
Mus musculus [14] = species on record: Mus musculus; experiment: Inhibition of BMPR1-mediated Smad-8 phosphorylation in BMP7-stimulated mouse PASMC at 4 uM treated 30 mins before BMP7 challenge measured after 30 mins by immunoblot analysis; in short: as §4
Danio rerio [15] = species on record: Danio rerio; experiment: Inhibition of BMPR1 in zebrafish assessed as penetrance of normal embryonic axis dorsalization at 10 uM treated continuously from 4 hrs post-fertilization measured after 48 hrs; set-up: scale not given: the % may be the effect or the level left
Danio rerio [16] = species on record: Danio rerio; experiment: Inhibition of BMPR1 in zebrafish assessed as severity of embryonic axis dorsalization at 10 uM treated continuously from 6 hrs post-fertilization measured at 48 hrs; set-up: scale not given: the % may be the effect or the level left
Danio rerio [17] = species on record: Danio rerio; experiment: Inhibition of BMPR1 in zebrafish assessed as penetrance of moderate embryonic axis dorsalization at 10 uM treated at 6 to 8 hrs post-fertilization measured at 48 hrs; set-up: scale not given: the % may be the effect or the level left; in short: as §3
Mus musculus [18] = species on record: Mus musculus; experiment: Inhibition of BMPR1-mediated Smad-8 phosphorylation in BMP4-stimulated mouse PASMC at 4 uM treated 30 mins before BMP4 challenge measured after 30 mins by immunoblot analysis; in short: as §4
Mus musculus [19] = species on record: Mus musculus; experiment: Inhibition of activin receptor-mediated Smad-2 phosphorylation in activin-stimulated mouse PASMC at => 10 uM treated 30 mins before activin challenge measured after 30 mins by immunoblot analysis
In short: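 PASMCs serum-starved 24 h (0.5% FCS RPMI) were pretreated 30 min with compound at 0.1–20 µM or vehicle. They were then stimulated 30 min with recombinant TGF-β1 or activin A. Phospho-SMAD2 was detected by immunoblot of SDS lysates, and phosphorimager quantification was used.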

Danio rerio [20] = species on record: Danio rerio; experiment: Inhibition of BMPR1 in zebrafish assessed as penetrance of normal embryonic axis dorsalization at 5 uM treated at 3 hrs post-fertilization measured at 48 hrs; set-up: scale not given: the % may be the effect or the level left
Danio rerio [21] = experiment: Inhibition of iron-dextran conjugate-induced hepcidin mRNA expression in zebrafish at 23 ug/g, ip by qRT-PCR analysis; assay type: functional, organism-based
In short: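 Adult zebrafish under tricaine were injected intraperitoneally with 10 µl iron-dextran (100 mg ml−1) plus compound (23 µg g−1) or DMSO vehicle; controls received dextran. Livers were taken 3 h later and RNA was extracted with Trizol. Hepcidin mRNA was measured by qRT-PCR and normalised to liver fatty acid binding protein mRNA, with n = 4 per group.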

Danio rerio [22] = species on record: Danio rerio; experiment: Inhibition of BMPR1 in zebrafish assessed as decrease in eve1 expression at 10 uM treated at 18-somite stage measured at 48 hrs
Mus musculus [23] = species on record: Mus musculus; experiment: Inhibition of BMPR1-mediated Smad-1 phosphorylation in BMP7-stimulated mouse PASMC at 4 uM treated 30 mins before BMP7 challenge measured after 30 mins by immunoblot analysis; in short: as §4
Danio rerio [24] = species on record: Danio rerio; experiment: Inhibition of BMPR1 in zebrafish assessed as penetrance of moderate embryonic axis dorsalization at 10 uM treated continuously from 6 hrs post-fertilization measured at 48 hrs; set-up: scale not given: the % may be the effect or the level left; in short: as §3

In the case of `c1cc(-c2cnn3cc(-c4ccc(OCCN5CCCCC5)cc4)cnc23)ccn1` [DORSOMORPHIN], the inhibition (C2C12 [1]) is reported as “Active”, the inhibition (Mus musculus [2]) is reported as “Active” and the inhibition (Mus musculus [3]) is reported as “Active”. For the same compound, the inhibition (Mus musculus [4]) was “Active”, the “fold change (FC)” value (Danio rerio [5]) was 3 and the inhibition (Mus musculus [6]) was “inactive”. The inhibition (Mus musculus [7]) was “Active”, the Activity (Danio rerio [8]) was 100% and the Activity (Danio rerio [9]) was 0%. The Activity (Danio rerio [10]) was 98%, the inhibition (Mus musculus [11]) was “Active” and the “fold change (FC)” value (Danio rerio [12]) was 3. For the same compound, the inhibition (C2C12 [13]) was “Active”, the inhibition (Mus musculus [14]) was “Active” and the Activity (Danio rerio [15]) was 0%. For the same compound, the Activity (Danio rerio [16]) was 0%, the Activity (Danio rerio [17]) was 5% and the inhibition (Mus musculus [18]) was “Active”. The inhibition (Mus musculus [19]) was “Active”, the Activity (Danio rerio [20]) was 81% and the inhibition (Danio rerio [21]) was “Active”. For the same compound, the inhibition (Danio rerio [22]) was “Active”, the inhibition (Mus musculus [23]) was “Active” and the Activity (Danio rerio [24]) was 78%.
